Results as given in ChEMBL document CHEMBL1132544, “Synthesis and biological evaluation of novel prodrugs of anthracyclines for selective activation by the tumor-associated protease plasmin” (1999).
≈ marks a conversion by molar mass, not a printed value.

Assays:
Type in all cases: functional
[1] = Cytotoxicity against M19 tumor cell line; details: Homo sapiens; read-out: ID50 (the source's name)
Method in brief: (§1)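 Seven human tumour lines, continuous exposure to (pro)drug for 5 days, antiproliferative effect read by microculture sulforhodamine B (SRB) assay. ID50 = concentration giving 50% inhibition of cell growth relative to untreated control cultures, in ng/mL.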

MCF7 = assay: Cytotoxicity against MCF-7 tumor cell line; details: Homo sapiens, read-out: ID50 (the source's name); method in brief: as §1
A498 = assay: Cytotoxicity against A 498 tumor cell line; details: Homo sapiens, read-out: ID50 (the source's name); method in brief: as §1
WiDr = assay: Cytotoxicity against WIDR tumor cell line; details: Homo sapiens, read-out: ID50 (the source's name); method in brief: as §1
NCI-H226 = assay: Cytotoxicity against H 226 tumor cell line; details: Homo sapiens, read-out: ID50 (the source's name); method in brief: as §1
EVSA-T = assay: Cytotoxicity against EVSA-T tumor cell line; details: Homo sapiens, read-out: ID50 (the source's name); method in brief: as §1
IGROV-1 = assay: Cytotoxicity against IGROV tumor cell line; details: Homo sapiens, read-out: ID50 (the source's name); method in brief: as §1

| SMILES | IC50 [1] | IC50 (MCF7) | IC50 (A498) | IC50 (WiDr) | IC50 (NCI-H226) | IC50 (EVSA-T) | IC50 (IGROV-1) |
| --- | --- | --- | --- | --- | --- | --- | --- |
| COc1cccc2c1C(=O)c1c(O)c3c(c(O)c1C2=O)C[C@@](O)(C(C)=O)C[C@@H]3O[C@H]1C[C@H](N)[C@H](O)[C@H](C)O1 [DAUNORUBICIN] | 0.309 µg/mL (≈ 0.586 µM) | 0.329 µg/mL (≈ 0.624 µM) | 0.487 µg/mL (≈ 0.923 µM) | 0.038 µg/mL (≈ 0.072 µM) | 0.243 µg/mL (≈ 0.461 µM) | 0.048 µg/mL (≈ 0.091 µM) | 0.113 µg/mL (≈ 0.214 µM) |
| COc1cccc2c1C(=O)c1c(O)c3c(c(O)c1C2=O)C[C@@](O)(C(C)=O)C[C@@H]3OC1CC(NC(=O)OCc2ccc(NC(=O)[C@H](CCCCN)NC(=O)[C@H](Cc3ccccc3)NC(=O)[C@@H](C)N)cc2)C(O)C(C)O1.Cl.Cl (stereo partly drawn) | 1.58 µg/mL | 1.21 µg/mL | 1.16 µg/mL | 2.15 µg/mL | 1.7 µg/mL | 1.2 µg/mL | 0.225 µg/mL |
| COc1cccc2c1C(=O)c1c(O)c3c(c(O)c1C2=O)C[C@@](O)(C(=O)CO)C[C@@H]3O[C@H]1C[C@H](N)[C@H](O)[C@H](C)O1 [DOXORUBICIN] | 0.016 µg/mL (≈ 0.0294 µM) | 0.01 µg/mL (≈ 0.0184 µM) | 0.09 µg/mL (≈ 0.166 µM) | 0.011 µg/mL (≈ 0.0202 µM) | 0.199 µg/mL (≈ 0.366 µM) | 0.008 µg/mL (≈ 0.0147 µM) | 0.06 µg/mL (≈ 0.11 µM) |
| COc1cccc2c1C(=O)c1c(O)c3c(c(O)c1C2=O)C[C@@](O)(C(=O)CO)C[C@@H]3OC1CC(NC(=O)OCc2ccc(NC(=O)[C@H](CCCCN)NC(=O)[C@H](Cc3ccccc3)NC(=O)[C@@H](C)N)cc2)C(O)C(C)O1.Cl.Cl (stereo partly drawn) | 0.437 µg/mL | 0.176 µg/mL | 0.473 µg/mL | 0.413 µg/mL | 0.896 µg/mL | 0.141 µg/mL | 0.59 µg/mL |
